# Source: PubChem
# The list is not random: actives were taken first. Their share in the collection is about 1.7%.
# Rpn11 block = Rpn11 (PSMD14) deubiquitinase inhibitors, primary screen, biochemical, fluorescence polarization, uHTS; 26S proteasome non-ATPase regulatory subunit 14 (Homo sapiens), O00487; human 26S proteasome, Ub4-pepOG fluorescence polarization; 20S core pre-blocked with epoxomicin; calls only at 20 µM; hit rate 0.59% among 360,000; AID 588493, 2011;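 active = inhibition at 20 µM, scaled to each plate's controls, above about 33%, limit read from the data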
# IDE cell activ = human IDE activators in live cells, primary screen, fluorescence polarization, HEK cells, FAbeta-B substrate. FAbeta-B cleavage; 0% vehicle, 100% cell-free pure enzyme wells. Insulin-degrading enzyme (Homo sapiens), P14735. hit rate 0.073% among 340,000. activation, % at 5.96 µM;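 active = activation above the mean of all tested compounds plus 3 SD, set per screening campaign, cut at about 17% in these data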
# Target sequence (P14735 whole entry, looked up): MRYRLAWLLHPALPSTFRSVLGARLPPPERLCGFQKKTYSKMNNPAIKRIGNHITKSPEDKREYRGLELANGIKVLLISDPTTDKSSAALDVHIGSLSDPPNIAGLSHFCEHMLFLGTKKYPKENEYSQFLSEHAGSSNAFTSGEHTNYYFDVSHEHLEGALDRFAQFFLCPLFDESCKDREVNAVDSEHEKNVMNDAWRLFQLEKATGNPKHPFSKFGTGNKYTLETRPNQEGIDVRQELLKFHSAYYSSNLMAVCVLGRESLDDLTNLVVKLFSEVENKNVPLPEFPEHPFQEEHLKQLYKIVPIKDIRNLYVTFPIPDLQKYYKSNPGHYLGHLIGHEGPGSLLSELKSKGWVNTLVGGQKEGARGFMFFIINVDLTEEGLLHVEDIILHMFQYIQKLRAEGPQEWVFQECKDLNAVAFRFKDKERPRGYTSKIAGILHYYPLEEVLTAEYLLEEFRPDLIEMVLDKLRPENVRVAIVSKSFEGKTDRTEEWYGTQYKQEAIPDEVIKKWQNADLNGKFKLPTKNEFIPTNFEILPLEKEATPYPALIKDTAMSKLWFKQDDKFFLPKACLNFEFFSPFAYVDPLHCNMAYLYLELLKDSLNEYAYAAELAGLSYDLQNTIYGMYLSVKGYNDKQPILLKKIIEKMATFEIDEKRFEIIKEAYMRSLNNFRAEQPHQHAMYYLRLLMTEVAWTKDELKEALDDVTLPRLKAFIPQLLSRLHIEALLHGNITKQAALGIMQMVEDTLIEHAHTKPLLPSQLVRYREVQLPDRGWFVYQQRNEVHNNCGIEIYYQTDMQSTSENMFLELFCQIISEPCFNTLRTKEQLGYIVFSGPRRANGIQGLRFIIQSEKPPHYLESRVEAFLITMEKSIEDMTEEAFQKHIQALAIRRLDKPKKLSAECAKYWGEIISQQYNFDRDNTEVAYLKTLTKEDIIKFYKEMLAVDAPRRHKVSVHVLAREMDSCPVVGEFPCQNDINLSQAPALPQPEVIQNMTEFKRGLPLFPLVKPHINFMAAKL
# IDE cell inh = human IDE inhibitors in live cells, primary screen, fluorescence polarization, HEK cells, FAbetaB substrate | AID 434962, 2010 | FAbetaB cleavage | hit rate 0.41% among 320,000 | Insulin-degrading enzyme (Homo sapiens), P14735 | inhibition, % at 5.59 µM;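 active = percent inhibition above the average of all tested compounds plus 3 SD, set per screening campaign, cut at about 16% in these data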;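 note: IDE supplied by intact live HEK cells; FP after avidin binding of uncleaved biotin substrate so inhibition keeps polarization high; 0% = DMSO wells and 100% = 60 µM reference IDE inhibitor Ii1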
# TPT1 inhibitor = Candida albicans TPT1 enzyme inhibitors, primary screen, biochemical, fluorescence polarization; tRNA 2'-phosphotransferase TPT1 (Candida albicans SC5314); recombinant caTPT1, FP RNA substrate dephosphorylation; inhibition, % at 5 µM; hit rate 0.81% among 300,000; AID 1962, 2009;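 active = inhibition above the mean of all tested compounds plus 3 SD, set per screening campaign, cut at about 24% in these data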;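 note: plate controls were DMSO alone for no effect and ferristatin control at 100 nM for full effect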
# HNF4A DNA FP = change in binding of human HNF4A to DNA, primary screen, biochemical, fluorescence polarization, FITC-DNA. activity change, % at 10 µM. AID 1224865, 2016. 1 h. Hepatocyte nuclear factor 4-alpha (Homo sapiens), P41235. hit rate 0.3% among 360,000; in the data active = activity change above about 30%, passing the limit was not always enough
# CSN deneddyl inh = inhibitors of CSN-mediated cullin deneddylation, primary screen, biochemical, fluorescence polarization, uHTS; COP9 signalosome complex subunit 5 (Homo sapiens), Q92905; Purified CSN, SCF-Nedd8-OG deneddylation; inhibition, % at 12.5 µM; hit rate 0.38% among 360,000; AID 651999, 2013;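 active = pattern-corrected inhibition above about 35%, with an unprinted fluorescence ratio check between 0.5 and 1.5, limit read from the data, passing the limit was not always enough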;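 note: 0% = enzyme with substrate and 100% = substrate without enzyme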
#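 Assay system: purified human Csn5 enzyme expressed in HEK293T cells; Input: 0.24 nM Csn5 enzyme, final concentration; Reagent: 10 nM SCFSkp2-Nedd8OG; Compound dosing: 12.5 µM single point; Times: reaction 90 min, room temperature; Technique: fluorescence polarization readout.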
# * hit, by the source's call; i = inactive; / = no result shown; + = active, no number.
SMILES,Rpn11 block,IDE cell activ,IDE cell inh,TPT1 inhibitor,HNF4A DNA FP,CSN deneddyl inh
CCOC(=O)C1=CCC(C(C)(C)C)N(S(=O)(=O)c2ccc(C)cc2)C1 (configuration not stated),i,/,/,/,-1,110*
C=CCN=c1scc(-c2ccco2)n1/N=C/c1ccc(O)c(O)c1O,i,-8,-4,3,-19,29
CC(C)(C)NC(=O)Cn1c(SCC(=O)N2CCCCCC2)nc2ccccc21,i,6,3,-2,32*,-4
CN1CCc2c(sc3c2C(=O)NC(/C=C\c2ccccc2)N3)C1 (configuration not stated),/,/,11,22,9,19
COc1cc(Cl)c(C)cc1NC(=O)CSc1ccc(NC(C)=O)cc1,i,-9,18*,4,1,3
Cc1cc(C)c(S(=O)(=O)c2ccccc2)c(OC(=O)c2ccc(Cl)cc2Cl)n1,i,1,3,-5,-6,6
Cc1cc(C(=O)N/N=C/c2ccc(-c3ccc([N+](=O)[O-])cc3Cl)o2)n[nH]1,i,-3,2,14,4,46*
COc1cc(/C=N/NC(=O)CCn2cnc(-c3ccccc3)c2-c2ccccc2)ccc1O,i,0,3,2,2,-5
O=C(N/N=C/c1sc(=O)n(-c2ccccc2)c1Cl)c1ccccc1,i,-4,5,23,7,10
O=C(NCc1nc2ncc(Br)cc2[nH]1)c1ccccc1,i,1,-1,-2,2,5
CCn1cc(CNC(=O)/C=C/c2cnn(C)c2)c(C)n1,i,4,-2,-1,45*,-1
CC(=O)NC1CC2CCCC(C1)N2C(=O)Nc1ccc(Cl)c(C(F)(F)F)c1 (configuration not stated),i,4,7,-3,30*,4
COc1ccc(/C=C2/SC(=S)N(CCCC(=O)Nc3ccccc3C(=O)O)C2=O)cc1,i,22*,-32,1,0,4
COc1ccc(CN2CCN(Cc3cccc(OC)c3)C(CCO)C2)cc1 (configuration not stated),i,5,12,-14,3,-1
O=C(N/N=C/c1ccc(OC(=O)c2cccc(F)c2)cc1)c1cccnc1,i,-1,-6,0,-3,41*
O=C(N/N=C\c1c(O)ccc2ccccc12)c1ccc(O)cc1,i,0,2,9,1,7
COc1ccc(C2=NN3C(C2)c2ccccc2OC3c2cccs2)cc1 (configuration not stated),+,-2,-3,9,6,9
Cc1[nH]c2ccccc2c1/C=N/Nc1ccc(F)cc1F,/,/,3,13,/,/
COC(=O)c1c(NC(=O)COC(=O)c2ccccc2O)sc2c1CCCCC2,i,-2,3,4,-2,-5
COc1ccc(OCC(O)CN2CCN(c3ccc(Cl)cc3)CC2)cc1 (configuration not stated),i,-2,3,-2,3,-3
O=C(NCc1ccccc1)C(c1cc2ccccc2o1)n1c(=O)c(-c2ccco2)nc2ccccc21 (configuration not stated),/,/,/,/,37*,28
COC(=O)C1=C(C)NC(=S)NC1c1ccc(-c2cccc(Cl)c2)o1 (configuration not stated),i,-1,11,2,2,-2
O=S(=O)(c1ccccc1)N1CCN(Cc2cc3c(cc2Br)OCCO3)CC1,i,3,-2,/,1,2
COC(=O)c1ccc(NC(=O)CC2C(=O)N(C)C(=S)N2Cc2ccc(S(N)(=O)=O)cc2)cc1 (configuration not stated),i,5,1,0,6,0
